Assay outcomes as filed in PubChem BioAssay.
ABCG2 inh – ABCG2 efflux pump inhibitors, primary screen, multiplex with ABCB1, IgMXP3 cells, flow cytometry; Broad substrate specificity ATP-binding cassette transporter ABCG2 (Homo sapiens), Q9UNQ0; JC-1 efflux; inhibition, % at 6.6 µM; actives 0.1% (n = 190,000);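 active = inhibition above 80%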;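 also: 0% = DMSO and 100% = nicardipine control wells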
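System: two drug-resistant human cell lines, ABCG2 and ABCB1; controls: nicardipine high and DMSO low controls; times: 10 min exposure at 25 °C with rotation, no wash; detection: flow cytometry of retained JC-1 fluorescence; read-out basis: percent efflux inhibition, scaled nicardipine 100% to DMSO 0%; doses: one concentration, 6.6 µM final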
PKD1 inh – inhibitors of human PKD1 kinase, biochemical, fluorescence polarization; AID 797, 2007; Serine/threonine-protein kinase D1 (Homo sapiens), Q15139; inhibition, % (test concentration not listed); actives 0.056% (n = 200,000); PKD1 kinase fluorescence polarization assay
GSH fluor – compound fluorescence on glutathione beads, profiling panel, artefact control, biophysical, 488/530 nm, flow cytometry; GSH beads flow cytometry, compound fluorescence 488/530 nm; stronger effect = higher value; fluorescence (KMESF) at 10 µM; actives 0.25% (n = 190,000); AID 1776, 2009; in the data active = fluorescence above about 89;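 also: glutathione beads carrying GST-tagged Bcl family fusion proteins plus one bare bead set; values are compound well signal with DMSO vehicle wells as background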
L major viab – Leishmania major promastigote growth inhibition, primary screen; actives 9% (n = 200,000); AID 1063, 2008; Leishmania major promastigotes, resazurin fluorescence viability; inhibition, % at 10 µM;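 also: promastigotes grown with compound for 44 hours at 28 °C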
Avidin fluor – green autofluorescence of compounds with avidin beads – biophysical, 488/530 nm, flow cytometry, artefact control, profiling panel. compound fluorescence 488/530 nm; stronger effect = higher value. fluorescence (KMESF) at 10 µM. actives 0.38% (n = 220,000). AID 1775, 2009; in the data active = fluorescence above about 47
ABCB1 block – ABCB1 efflux pump inhibitors, primary screen, cell-based, multiplex, flow cytometry, ABCG2 counter-screen | actives 0.067% (n = 190,000) | inhibition, % at 6.6 µM | ATP-dependent translocase ABCB1 (Homo sapiens), P08183 | CCRF-Adr cells, JC-1 efflux; in the data active = inhibition above about 40%;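 also: 0% = vehicle and 100% = reference inhibitor; higher value means more JC-1 retained so stronger ABCB1 efflux block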
* hit, by the source's call; . = no result shown. This excerpt belongs to a sample that is enriched for hits. Rule as the data show it, unless noted: active = inhibition above about 50%; inactive = the rest.

SMILES | ABCG2 inh | PKD1 inh | GSH fluor | L major viab | Avidin fluor | ABCB1 block
N#CCc1ccc(NC(=O)/C=C/c2ccc([N+](=O)[O-])o2)cc1 | 14 | -4 | 10 | 101* | 11 | 0
CC1CCC(C(C)C)C(OCC(O)CNC(C)(C)C)C1 (centres undefined) | 0 | -2 | 14 | 24 | 13 | 0
CCN(C(=O)COC(=O)c1cc(-c2ccc3cc(OC)ccc3c2)nc2ccccc12)C1CCS(=O)(=O)C1 (centres undefined) | -1 | -10 | 3 | 98* | 12 | 0
Cc1ccc(-c2csc(=Nc3cccnc3)n2CCCn2ccnc2)cc1C | 2 | -8 | 5 | 95* | 4 | 2
O=C(Nc1ccccc1)N1CC=C(c2ccc(F)cc2)CC1 | 3 | -6 | 38 | 85* | 21 | 0
O=[N+]([O-])c1cc(Cl)ccc1-c1nc(-c2ccncc2)no1 | 16 | 11 | 11 | 9 | 5 | 1
O=C(NCCCCc1ccccc1)C1CC(c2ccc(C(F)(F)F)cc2)=NO1 (centres undefined) | . | . | . | . | 10 | .
CCc1ccc(OS(=O)(=O)c2cn(C)c(=O)n(C)c2=O)cc1 | 1 | -4 | 12 | 16 | 15 | 0
N=c1n(Cc2ccccc2)c2ccccc2n1CC(O)COc1ccc(Cl)cc1Cl (centres undefined) | 2 | 4 | 13 | 100* | 13 | -2
Fc1ccc(-n2c(-c3cc(C4CC4)[nH]n3)n[nH]c2=S)cc1Cl | . | . | . | . | 7 | .
COC(=O)c1cn(-c2ccc(Cl)cc2)c(=O)c2ccccc12 | 48 | -2 | 24 | 58* | 29 | 1
Cc1ccc(S(=O)(=O)N/N=C\c2ccc(C)o2)cc1 | 0 | -19 | 15 | -5 | 15 | 0
COc1ccc(NS(=O)(=O)c2cc(NC(=O)c3ccc(C)o3)ccc2N2CCCCC2)cc1 | -2 | -4 | 7 | 99* | 9 | 0
COc1ccc(-c2nnn(CC(=O)N(CC(=O)NCCC(C)C)c3ccccc3)n2)cc1OC | 3 | -4 | 24 | 73* | 6 | 0
COc1ccc(C(=O)N/C(=C/c2ccco2)C(=O)NC2CCS(=O)(=O)C2)cc1 (centres undefined) | 1 | 3 | 12 | -2 | 9 | 0
COc1ccc(/C=C/C(=O)NC(=S)NNC(=O)Cc2cccs2)cc1 | 0 | -8 | 51 | 98* | 11 | 0
Cc1[nH]c2ccc(F)cc2c1CCN(Cc1ccncc1)C(=S)Nc1ccccc1 | 0 | 1 | 10 | 74* | 26 | 0
O=C1CN(C(=O)c2cc3ccccc3oc2=O)C(c2ccc(F)cc2)c2cc(F)ccc2N1 (centres undefined) | 2 | -8 | 17 | 16 | . | 1
CN(C(=O)COc1cc(=O)n(C)c2ccccc12)c1cccc(Cl)c1 | 4 | -6 | 15 | 15 | 7 | 1
Cc1ccc(C)c(N2CCN(S(=O)(=O)c3cccc4cccnc34)CC2)c1 | 8 | 4 | 12 | 66* | 8 | 1
COc1ccc(CNC(=S)Nc2ccc3nc(N4CCN(C)CC4)cc(C)c3c2)cc1 | 8 | -5 | 19 | 19 | 11 | 1
COc1ccc(OC)c(-n2nnnc2SCC(=O)Nc2ccccc2N2CCOCC2)c1 | 4 | -5 | 10 | 21 | 9 | 2
C/C(=N\NC(=O)c1cccc(C)c1)c1cccc(NC(=O)c2ccco2)c1 | 3 | 1 | 7 | 83* | 18 | 0
COc1ccc2cc3cc(C(=O)Nc4ccc5c(c4)OCO5)oc3nc2c1 | -1 | -9 | 14 | 100* | 33 | 0
Cc1c(CCOC(=O)C23CC4CC(CC(C)(C4)C2)C3)sc[n+]1Cc1ccccc1 | 1 | -8 | 75 | 100* | 11 | 0
SMILES | ABCG2 inh | PKD1 inh | GSH fluor | L major viab | Avidin fluor | ABCB1 block
Cc1cc(C)n(C2=NS(=O)(=O)c3ccccc32)n1 | -1 | -5 | 35 | -8 | 4 | 0
Cc1cc(C(=O)Cn2c(CO)nc3ccccc32)c(C)n1C | . | . | . | . | 5 | .
COCCCNc1c2c3c(cccc3[nH]c1=O)C(=O)c1ccccc1-2 | 12 | 110* | 17 | 12 | 7 | 16
S=C(NCCSCc1ccc(Cl)cc1Cl)Nc1ccccc1 | 20 | -1 | 23 | 84* | 11 | 0
CC1CCN(CC(=O)Nc2ccccc2-c2ccccc2)CC1 | 3 | -3 | 16 | 0 | 4 | 0
N#Cc1c(-c2ccc(Cl)cc2)ccn2nc(C3CCCCC3)nc12 | 1 | -9 | 262* | 23 | 7 | 0
CCc1ccc(CN(C)C(=O)CCc2nnc(CCc3cccc(OC)c3)o2)nc1 | 1 | -2 | 17 | 100* | 9 | 1
O=C(Nc1ccccc1)C1=C[C@@H](C2CCCCC2)C[C@@H](OCCCCO)O1 | 14 | -5 | 18 | 92* | 5 | 2
CC1Cc2cc(-c3csc(NC(=O)Cc4ccccc4)n3)ccc2N1S(C)(=O)=O (centres undefined) | 38 | 0 | 37 | 36 | 14 | 0
CCOC(=O)CNC(=S)N1CCn2c(nc3ccccc32)C1 | 6 | -7 | 21 | -1 | 10 | 0
COc1ccc(CCNC(=O)CSc2ccccc2)cc1OC | 5 | -3 | 13 | 2 | 11 | 0
Cc1ccc(OCCCCn2ccnc2)c([N+](=O)[O-])c1 | 2 | -1 | 24 | 96* | 10 | 0
N/C(=N\OC(=O)CCC1CCCC1)c1ccccn1 | 9 | -3 | 9 | -9 | 6 | 1
Cn1c(=O)c(=O)n(C)c2cc(S(=O)(=O)N3CCN(c4ccc(F)cc4)CC3)ccc21 | 15 | -7 | 22 | -4 | 7 | 2
CCCc1ccc(C(=O)NNc2ccccc2F)cc1 | . | . | . | . | 5 | .
N#Cc1cc(Cl)c(N2CCOCC2)cc1C#N | 0 | -2 | 13 | -3 | 13 | 0
CC(Sc1ccsc1[N+](=O)[O-])C(=O)NCCc1ccc(Cl)cc1 (centres undefined) | 0 | -6 | 18 | 4 | 32 | 0
COCCCn1c2nc3ccccc3nc2c2c(=O)n(-c3ccccc3OC)cnc21 | 9 | -7 | 29 | 19 | 9 | 2
